Experimental data as given in ChEMBL document CHEMBL4513216, “Probing the Open Global Health Chemical Diversity Library for Multistage-Active Starting Points for Next-Generation Antimalarials” (ACS Infect Dis, 2020).

Test: Toxicity liver stage against HepG2, at 10uM
Type: cell-based
Design: test concentration 10 uM, cell line HepG2-A16-CD81EGFP
Details: human, HepG2-A16-CD81EGFP cells; read-out: INHIBITION
In short: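 Uninfected HepG2-A16-CD81EGFP cells, 3 × 10^3 per well, 1536-well, plated on prespotted compound at 10 μM final, parasite-free screening media added to match infected plates; puromycin 10 μM positive, DMSO 0.5% negative; run in parallel with 48 h PbLuc assay at 37 °C, 5% CO2; viability by CellTiter-Glo luminescence, normalized to controls.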

Row | SMILES | cytotoxicity at 10 µM
1 | COCC(=O)N1Cc2cnc(Cc3ccc(OC)cc3)nc2C1 | -15.8%
2 | Cc1cnn(CC2CCCN2CCCS(=O)(=O)N(C)C)c1 (stereo not given) | -7.45%
3 | COc1ccc(C2CCCN2C(=O)NCCCn2cccn2)cc1 (stereo not given) | 7.53%
4 | CCc1cc(CNC(=O)N2Cc3ccccc3N(C)CC2C)on1 (stereo not given) | 4.38%
5 | Cc1c[nH]c(CN2CCC3(CCCN(Cc4ccc(F)c(F)c4)C3)C2)n1 (stereo not given) | -7.22%
6 | CNC(=O)N1CCCCC1CCNS(C)(=O)=O (stereo not given) | -3.41%
7 | Cn1ccnc1CN1CCCN(C(=O)c2ccc3cc[nH]c3c2)CC1 | -6.44%
8 | COC(=O)CCC(=O)N1CCc2nc(C(=O)N3CCCCC3)sc2CC1 | 15.4%
9 | CSCC(CCO)NC(=O)Nc1cc(F)ccc1C (stereo not given) | -1.8%
10 | Cc1occc1C(=O)N1CCC(C(O)c2ccc(F)cc2)CC1 (stereo not given) | -2.69%
11 | COc1ccc2cc(C3CN(C(=O)CCNC(C)=O)CCO3)ccc2c1 (stereo not given) | 9.85%
12 | CCOCc1nc2c(c(N3CC=CC3)n1)CCN(Cc1ccco1)CC2 | -3.81%
13 | O=c1oc2ccccc2n1CCCN1CCCC1c1ccc(O)cc1 (stereo not given) | 7.87%
14 | Cc1nc(CC(=O)N2CCCC(N(C)Cc3ccccc3)C2)cs1 (stereo not given) | 9.38%
15 | O=C(Nc1nc(-c2ccccc2)ns1)N1CCN(C(=O)C2CC2)CC1 | -150%
16 | CN(C)c1ncccc1CNc1snc(Cl)c1C#N | -5.1%
17 | CCn1ccnc1CN1CCCC(CO)(CCCc2ccccc2)C1 (stereo not given) | -4.84%
18 | CCc1cc(CN(C)C(=O)c2nnc(CN(C)C)o2)on1 | 1.77%
19 | CC(=O)N1C[C@@H](F)[C@@H](OCc2nc3cc(C)c(C)cc3[nH]2)C1 | 1.77%
20 | O[C@@H]1C[C@H]2CN(Cc3ccccc3)[C@H](Cc3ccccc3)CN2C1 | -0.658%
21 | CCCc1nc(CN(C)CCOc2ccccc2)cs1 | -8.53%
22 | CC(C)C(C)NC(=O)Nc1cccn(C)c1=O (stereo not given) | -7.48%
23 | COC(=O)c1cc(C(=O)N2CCOC(C)(C)C2)n(-c2ccccc2)n1 | -2.81%

Row | SMILES | cytotoxicity at 10 µM
24 | NCC(=O)N1CCCC1c1ccc(C(=O)NCc2ccoc2)s1 (stereo not given) | 1.68%
25 | O=C(O)c1ccn(-c2ccccc2NC(=O)c2ccccc2Cl)n1 | -161%
26 | CS(=O)(=O)N1C[C@@H](C(=O)Nc2cnccn2)C[C@H]2OCC[C@H]21 | 17.3%
27 | CCOCC1CC2(CCN(C(=O)c3ccc4ccccc4n3)CC2)CO1 (stereo not given) | 3.79%
28 | CC(=O)Nc1ccc(Oc2cc(C)nc(C3CCNCC3)c2)cc1 | 2.69%
29 | Cc1nn(C)c(C)c1-c1cnc(C2CCCN(S(C)(=O)=O)C2)cn1 (stereo not given) | -11.3%
30 | CCN1CCN(c2ncc(-c3cc(C)no3)c(-c3ccoc3C)n2)CC1 | 1.16%
31 | Cc1cccc(CN2C[C@@H]3COC[C@]3(CNC(=O)C3CC3)C2)c1 | -107%
32 | COCCCN(CCOC)C(=O)Nc1ccc(Br)cc1 | 6.66%
33 | CCN(CC)S(=O)(=O)c1ccc(NC(=O)C(C)(C)C)cc1 | 9.22%
34 | Cc1ncsc1C(=O)NCCNC(=O)OC(C)(C)C | 4.73%
35 | Cn1cnc(NC(=O)C2CC(=O)N(c3cccc(F)c3)C2)n1 (stereo not given) | 4.28%
36 | CCCn1nc(-c2nc(C3CC3)no2)ccc1=O | 1.77%
37 | Cc1nc(C)n(C2CCCN(C(=O)c3cc(C4CC4)on3)C2)n1 (stereo not given) | -3.87%
38 | Cc1nnc(N2CCO[C@H]3[C@@H](OCc4ccccn4)CC[C@@H]32)s1 | 12.2%
39 | Cc1cc(CN(C)Cc2ncc(C(C)(C)C)o2)no1 | 2.58%
40 | CCCn1nccc1C(=O)Nc1ncc(C)s1 | 8.05%
41 | COCCCN(Cc1ccncc1)c1cc(C)ncn1 | 3.35%
42 | CC(NC(=O)N(C)C1CC1)c1ccc(Oc2cccnc2)c(F)c1 (stereo not given) | -1.23%
43 | Cn1cc(CN2CCC3(CCN(c4cnn(C)c4)C3=O)C2)cn1 (stereo not given) | -83.4%
44 | CC(C)OCCC(=O)NCC(O)c1c(F)cccc1F (stereo not given) | -6.51%
45 | Cc1ccc(CN[C@@H]2CO[C@H](CNS(=O)(=O)c3ccccc3)[C@H]2O)cc1 | -10.1%
